Experimental data collected from several papers.
Lines come from different studies, so protocols differ.
Target: Mitogen-activated protein kinase 15 (MAPK15, Homo sapiens, UniProt Q8TD08)
One construct used (Q8TD08 1-544): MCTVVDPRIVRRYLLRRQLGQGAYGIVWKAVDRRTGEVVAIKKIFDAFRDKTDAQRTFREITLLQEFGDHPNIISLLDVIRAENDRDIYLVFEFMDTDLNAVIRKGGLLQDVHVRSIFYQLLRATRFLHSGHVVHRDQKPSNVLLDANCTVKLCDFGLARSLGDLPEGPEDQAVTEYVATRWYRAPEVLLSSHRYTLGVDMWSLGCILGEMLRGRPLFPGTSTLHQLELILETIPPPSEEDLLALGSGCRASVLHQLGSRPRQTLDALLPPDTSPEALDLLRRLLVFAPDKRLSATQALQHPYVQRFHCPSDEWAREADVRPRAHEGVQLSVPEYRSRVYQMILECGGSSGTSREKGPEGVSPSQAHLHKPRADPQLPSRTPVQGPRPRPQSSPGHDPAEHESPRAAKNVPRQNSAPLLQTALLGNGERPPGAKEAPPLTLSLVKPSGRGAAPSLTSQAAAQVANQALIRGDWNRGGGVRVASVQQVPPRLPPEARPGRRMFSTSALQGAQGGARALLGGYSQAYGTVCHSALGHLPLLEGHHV

The remaining activity of `CC(C)(C)c1nc2c(s1)c1nc(N)ncc1c1ccc(NS(=O)(=O)c3c(F)cccc3F)c(F)c12` is reported as 81% (enzyme activity; inhibitor; radiometric; 1 µM).
`O=C(Nc1cccnn1)N1CCC(=Cc2cccc(Oc3ccc(C(F)(F)F)cn3)c2)CC1` has a remaining binding of 83% (cell-free assay; competition with immobilised ligand; 1 µM).
The remaining activity of `COc1cc(Nc2cnc(C#N)c(O[C@H](C)CN(C)C)n2)ncc1-c1cnn(C)c1` is reported as 101% (enzyme activity; inhibitor; radiometric; 1 µM).
With `FC(F)(F)Oc1cccc(-c2cnc3ccc(-c4ccncc4)nn23)c1` the activity vs control was 17% (enzyme activity; inhibitor; radiometric; 5 µM).
`Cc1nccc(COC(=O)N2C[C@@H]3[C@@H](CNC(=O)c4ccc5[nH]nnc5c4)[C@@H]3C2)n1` gave a remaining binding of 100% (cell-free assay; competition with immobilised ligand; 1 µM).
`Cn1cnc(Br)c1C1=CN(c2ncnc3[nH]cnc23)CCS1` has an inhibition of 80.2% (enzyme activity; inhibitor; radiometric; 2 µM).
The remaining activity of `FC(F)c1nc2ccccc2n1-c1nc(N2CCOCC2)nc(N2CCOCC2)n1` is reported as 92% (enzyme activity; inhibitor; 10 µM).
For `Nc1nc(NC2CCCCC2)sc1C(=O)c1ccccc1`, the remaining activity was 18% (enzyme activity; inhibitor; 10 µM).
For `N#CC1(c2ccccn2)CCN(Cc2cc(C(=O)N3CCCC3)c(=O)n3ccccc23)CC1`, the remaining binding was 92% (cell-free assay; competition with immobilised ligand; 1 µM).
`COc1cc(/C=C/C(=O)CC(=O)/C=C/c2ccc(O)c(OC)c2)ccc1O` gave an activity vs control of 77% (enzyme activity; inhibitor; 1 µM).
`O=C(Nc1cnn(-c2csc(C(=O)NC3COC3)c2)c1)Nc1ccccc1Cl` gave a remaining activity of 140% (enzyme activity; inhibitor; 5 µM).
For `C[C@@]1(Cc2ccc(C#N)cc2)C(=O)N(c2cc(Cl)cc(Cl)c2)c2ncc(C(=O)NC3(c4nc(C5CCC5)no4)CC3)n21`, the remaining binding was 100% (cell-free assay; competition with immobilised ligand; 1 µM).
The remaining activity of `Cc1sc(C(=O)NC2COC2)cc1-n1cc(NC(=O)Nc2c(F)cccc2Cl)cn1` is reported as 103% (enzyme activity; inhibitor; 10 µM).
For `Oc1cccc(-c2nc(N3CCOCC3)c3oc4ncccc4c3n2)c1`, the remaining activity was 87% (enzyme activity; inhibitor; 10 µM).
